From ChEMBL document CHEMBL2146377, “Rational design of 4-aryl-1,2,3-triazoles for indoleamine 2,3-dioxygenase 1 inhibition” (J Med Chem, 2012)
Active and inactive are the calls of the source. The rule behind the calls is not given here.

Experiments:
[1] = tested on: HepG2; experiment: Cytotoxicity against human HepG2 cells after 24 hrs by MTS-PMS assay; format: functional; conditions: HepG2, 24 h, read-out: LD50 (the source's name)
Method in brief: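 Hep G2 cells (2 × 10⁴ per well) in IMDM with 10% FCS exposed to compound titrated 0.001–100 μM for 24 h at 37 °C; living cells counted by MTS/PMS assay; LD₅₀ reported as mean of at least two independent assays with standard deviation.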

[2] = target: T1, Indoleamine 2,3-dioxygenase 1 (Homo sapiens, UniProt P14902); experiment: Inhibition of human IDO1 transfected in HEK293 clone 6 cells by HPLC analysis; format: cell-based
Target sequence in this assay (P14902 whole entry, looked up): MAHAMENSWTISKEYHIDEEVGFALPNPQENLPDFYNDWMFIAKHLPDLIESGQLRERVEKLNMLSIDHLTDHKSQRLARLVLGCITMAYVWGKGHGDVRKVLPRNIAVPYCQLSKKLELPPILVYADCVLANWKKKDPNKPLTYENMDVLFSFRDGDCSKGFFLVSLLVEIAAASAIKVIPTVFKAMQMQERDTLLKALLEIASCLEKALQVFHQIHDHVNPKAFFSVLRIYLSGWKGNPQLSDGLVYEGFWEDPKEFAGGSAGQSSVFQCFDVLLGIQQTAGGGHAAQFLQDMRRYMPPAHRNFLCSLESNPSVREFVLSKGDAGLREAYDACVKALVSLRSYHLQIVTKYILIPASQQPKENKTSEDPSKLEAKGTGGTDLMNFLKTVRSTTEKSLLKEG

[3] = target: T1, Indoleamine 2,3-dioxygenase 1; experiment: Inhibition of human recombinant N-terminal His-tagged IDO1 (Ala2 to Gly403) overexpressed in Escherichia coli BL21 at pH 6.5 after 60 mins by HPLC analysis
Target sequence in this assay (P14902 whole entry): as the sequence (P14902 whole entry, looked up) above

[4] = target: Tryptophan 2,3-dioxygenase (Mus musculus, UniProt P48776); experiment: Inhibition of mouse TDO in P815 clone 12 cells by HPLC analysis; format: cell-based
[5] = target: Tryptophan 2,3-dioxygenase (Homo sapiens, UniProt P48775); experiment: Inhibition of human TDO transfected in mouse P815B clone 19 cells by HPLC analysis; format: cell-based
[6] = target: T1, Indoleamine 2,3-dioxygenase 1; experiment: Inhibition of human IDO1 transfected in mouse P815B clone-6 cells by HPLC analysis; format: cell-based
Target sequence in this assay (P14902 whole entry): as the sequence (P14902 whole entry, looked up) above

[7] = target: Indoleamine 2,3-dioxygenase 1 (Mus musculus, UniProt P28776); experiment: Inhibition of mouse IDO1 in P815 clone 6 cells by HPLC analysis; format: cell-based
Method in brief: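 Murine mastocytoma P815 stably transfected cells were used: P815-mIDO1 clone 6 for mouse IDO1 and P815B-hIDO1 clone 6 for human IDO1. Cells with inhibitor were incubated at 37 °C until under 50% of tryptophan was consumed, as tracked in control wells by pDMAB absorbance at 480 nm. Supernatant was TCA-precipitated, and tryptophan and kynurenine were quantified by C18 HPLC. Values are the mean of ≥2 independent assays.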

[8] = target: T1, Indoleamine 2,3-dioxygenase 1; conditions: at 1 mM
Target sequence in this assay (P14902 whole entry, looked up): as above

[9] = physchem; conditions: pH 2

Tryptophan 2,3-dioxygenase (Homo sapiens, UniProt P48775), sequence (P48775 whole entry): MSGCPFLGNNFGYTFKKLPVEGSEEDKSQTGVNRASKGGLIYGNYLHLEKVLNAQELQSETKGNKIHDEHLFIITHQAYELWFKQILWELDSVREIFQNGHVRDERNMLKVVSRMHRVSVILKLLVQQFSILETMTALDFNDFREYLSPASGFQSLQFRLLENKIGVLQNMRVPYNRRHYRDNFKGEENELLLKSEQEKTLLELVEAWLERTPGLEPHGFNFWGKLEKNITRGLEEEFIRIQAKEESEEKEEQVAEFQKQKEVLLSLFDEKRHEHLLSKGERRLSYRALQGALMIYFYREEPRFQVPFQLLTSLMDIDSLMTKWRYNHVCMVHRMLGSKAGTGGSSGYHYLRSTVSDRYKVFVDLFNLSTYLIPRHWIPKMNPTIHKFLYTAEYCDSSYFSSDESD
Tryptophan 2,3-dioxygenase (Mus musculus, UniProt P48776), sequence (P48776 whole entry): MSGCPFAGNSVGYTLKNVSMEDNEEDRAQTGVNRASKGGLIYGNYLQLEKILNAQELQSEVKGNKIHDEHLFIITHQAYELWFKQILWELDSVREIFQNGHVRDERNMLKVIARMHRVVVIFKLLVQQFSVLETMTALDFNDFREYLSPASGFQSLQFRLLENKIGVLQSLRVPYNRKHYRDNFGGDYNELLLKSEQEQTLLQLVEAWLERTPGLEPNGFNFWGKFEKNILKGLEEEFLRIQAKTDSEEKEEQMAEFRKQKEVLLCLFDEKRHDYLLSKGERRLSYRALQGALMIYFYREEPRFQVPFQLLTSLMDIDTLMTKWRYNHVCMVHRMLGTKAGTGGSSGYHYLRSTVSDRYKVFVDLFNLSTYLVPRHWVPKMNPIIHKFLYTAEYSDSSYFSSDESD
Indoleamine 2,3-dioxygenase 1 (Mus musculus, UniProt P28776), sequence (P28776 whole entry): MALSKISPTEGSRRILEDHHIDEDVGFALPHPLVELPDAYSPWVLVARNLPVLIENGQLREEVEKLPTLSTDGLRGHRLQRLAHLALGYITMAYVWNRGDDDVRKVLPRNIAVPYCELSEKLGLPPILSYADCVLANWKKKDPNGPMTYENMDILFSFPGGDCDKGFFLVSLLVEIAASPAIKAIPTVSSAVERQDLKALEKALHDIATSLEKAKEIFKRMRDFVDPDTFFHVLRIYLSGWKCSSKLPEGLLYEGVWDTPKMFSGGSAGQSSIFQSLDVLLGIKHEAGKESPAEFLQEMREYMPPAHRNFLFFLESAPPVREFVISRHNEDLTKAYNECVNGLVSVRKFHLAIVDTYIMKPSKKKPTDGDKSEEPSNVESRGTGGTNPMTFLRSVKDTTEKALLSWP

SMILES	CC50 [1]	inhibition [2]	IC50 [3]	IC50 [4]	IC50 [5]	IC50 [6]	IC50 [7]	inhibition [8]	also measured
Fc1ccc(-c2cnn[nH]2)cc1	> 100 µM	Active	–	–	–	–	–	–	–
FC(F)(F)c1cc(-c2c[nH]nn2)ccn1	> 100 µM	Active	15 µM	> 100 µM	> 100 µM	56 µM	340 nM	–	–
Cn1ncc(-c2ccccc2)n1	–	–	–	–	–	–	–	inactive	–
O=Cc1ccccc1-c1c[nH]nn1	–	–	1300 µM	–	–	–	–	–	–
Cc1[nH]nnc1-c1ccccc1	–	–	–	–	–	–	–	inactive	pKa [9]: 9.11
c1nnn[nH]1 [TETRAZOLE]	–	–	–	–	–	–	–	–	pKa [9]: 4.79
Cc1ccc2[nH]nnc2c1	–	–	–	–	–	–	–	inactive	–
Oc1ccccc1-c1ccno1	–	–	–	–	–	–	–	inactive	–
c1c[nH]cn1 [IMIDAZOLE]	–	–	–	–	–	–	–	–	pKa [9]: 14.5
Fc1ccccc1-c1c[nH]nn1	> 100 µM	Active	80 µM	> 100 µM	> 100 µM	70 µM	630 nM	–	–
c1cc(-c2c[nH]cn2)ccn1	–	–	1800 µM	–	–	–	–	–	–
Cn1nncc1-c1ccccc1	–	–	–	–	–	–	–	inactive	–
NCCc1ccccc1-c1c[nH]nn1	–	–	–	–	–	–	–	inactive	–
c1ccc(SCc2c[nH]nn2)cc1	–	–	–	–	–	–	–	inactive	–
O=[N+]([O-])c1cccc(-c2c[nH]nn2)c1	> 100 µM	Active	15 µM	> 100 µM	> 100 µM	24 µM	110 nM	–	–
COc1ccccc1-c1cnnn1-c1ccccc1	–	–	–	–	–	–	–	inactive	–
Oc1cccc(-c2c[nH]nn2)c1	> 100 µM	Active	310 µM	> 100 µM	> 100 µM	> 100 µM	1300 nM	–	–
CCc1ccccc1-c1c[nH]nn1	> 100 µM	Active	230 µM	> 100 µM	> 100 µM	> 100 µM	13000 nM	–	–
Cc1cccc(N)c1-c1c[nH]nn1	–	–	1200 µM	–	–	–	–	–	–
c1ccc2[nH]nnc2c1	–	–	–	–	–	–	–	inactive	–
Oc1ccccc1-c1c[nH]nn1	> 100 µM	Active	15 µM	> 100 µM	> 100 µM	1.7 µM	22 nM	–	–
c1ccc(Cn2nncc2-c2ccccc2)cc1	–	–	–	–	–	–	–	inactive	–
Fc1ccc2c(/C=C/c3nnn[nH]3)c[nH]c2c1	> 100 µM	Active	–	17 µM	–	–	> 100000 nM	–	–
Clc1ccc(-c2c[nH]nn2)cc1	–	–	530 µM	–	–	–	–	–	pKa [9]: 8.46
Fc1cccc(-c2c[nH]nn2)c1	> 100 µM	Active	47 µM	> 100 µM	> 100 µM	> 100 µM	1100 nM	–	pKa [9]: 8.38

SMILES	CC50 [1]	inhibition [2]	IC50 [3]	IC50 [4]	IC50 [5]	IC50 [6]	IC50 [7]	inhibition [8]	also measured
O=C(O)CCc1ccccc1-c1c[nH]nn1	–	–	–	–	–	–	–	inactive	–
C1=C(c2c[nH]nn2)CCCC1	–	–	–	–	–	–	–	inactive	–
Clc1cccc(-c2c[nH]nn2)c1Cl	> 100 µM	Active	23 µM	> 100 µM	> 100 µM	> 100 µM	1700 nM	–	pKa [9]: 8.06
Cn1nncc1-c1cccc(Cl)c1	–	–	–	–	–	–	–	inactive	–
CCn1ncc(-c2ccccc2)n1	–	–	–	–	–	–	–	inactive	–
Brc1ccccc1-c1c[nH]nn1	–	–	6.4 µM	> 100 µM	> 100 µM	2.6 µM	34 nM	–	–
Cc1ccccc1-c1c[nH]nn1	> 100 µM	Active	39 µM	> 100 µM	> 100 µM	> 100 µM	1700 nM	–	–
c1ccc(-c2cnnn2-c2ccccc2)cc1	–	–	–	–	–	–	–	inactive	–
CCCCn1nncc1-c1ccccc1	–	–	–	–	–	–	–	inactive	–
Cn1cc(-c2ccccc2)nn1	–	–	–	–	–	–	–	inactive	–
c1ccc(Cn2cc(-c3ccccc3)nn2)cc1	–	–	–	–	–	–	–	inactive	–
Nc1cccc(-c2c[nH]nn2)c1	> 100 µM	Active	1500 µM	> 100 µM	> 100 µM	> 100 µM	4000 nM	–	–
CCCCn1cc(-c2ccccc2)nn1	–	–	–	–	–	–	–	inactive	–
Cc1cccc(-c2c[nH]nn2)c1	> 100 µM	Active	22 µM	> 100 µM	> 100 µM	7 µM	120 nM	–	–
Oc1ccc(Cl)cc1-c1c[nH]nn1	> 100 µM	Active	–	> 100 µM	> 100 µM	–	2 nM	–	–
Cc1cccc(-c2cnnn2-c2ccccc2)c1	–	–	–	–	–	–	–	inactive	–
Cc1c(Cl)cccc1-c1c[nH]nn1	–	–	72 µM	–	–	–	–	–	–
Clc1ccccc1-c1c[nH]nn1	–	–	32 µM	> 100 µM	> 100 µM	> 100 µM	1500 nM	–	pKa [9]: 8.5
c1cc(-c2cnn[nH]2)ccn1	–	–	85 µM	–	–	–	–	–	pKa [9]: 7.85
Brc1ccccc1-c1cnn[nH]1	> 100 µM	Active	–	–	–	–	–	–	–
c1ccc(-c2ccncn2)cc1	–	–	–	–	–	–	–	inactive	–
c1cncc(-c2c[nH]nn2)c1	–	–	1000 µM	–	–	–	–	–	pKa [9]: 8.14
Fc1ccc(-c2c[nH]nn2)cc1	–	–	190 µM	> 100 µM	> 100 µM	> 100 µM	2100 nM	–	–
FC(F)(F)c1ccccc1-c1c[nH]nn1	> 100 µM	Active	650 µM	> 100 µM	> 100 µM	> 100 µM	20000 nM	–	–
Clc1cc(-c2c[nH]nn2)ccn1	> 100 µM	Active	2.8 µM	> 100 µM	> 100 µM	3.5 µM	60 nM	–	pKa [9]: 7.6

SMILES	CC50 [1]	inhibition [2]	IC50 [3]	IC50 [4]	IC50 [5]	IC50 [6]	IC50 [7]	inhibition [8]	also measured
c1ccc(-c2nnn[nH]2)cc1	–	–	–	–	–	–	–	inactive	pKa [9]: 4.53
FC(F)(F)c1ccc(-c2c[nH]nn2)cc1	–	–	2300 µM	–	–	–	–	–	–
CNc1ccccc1-c1c[nH]nn1	–	–	1800 µM	–	–	–	–	–	–
Fc1cc(-c2c[nH]nn2)ccn1	> 100 µM	Active	7.4 µM	> 100 µM	> 100 µM	7 µM	120 nM	–	pKa [9]: 7.59
CCn1nncc1-c1ccccc1	–	–	–	–	–	–	–	inactive	–
N#Cc1cccc(-c2c[nH]nn2)c1	> 100 µM	Active	2.8 µM	> 100 µM	> 100 µM	2.9 µM	29 nM	–	–
Cn1cc(-c2cccc(Cl)c2)nn1	–	–	–	–	–	–	–	inactive	–
CCn1cc(-c2ccccc2)nn1	–	–	–	–	–	–	–	inactive	–
c1cc(-c2ccncc2)ccn1	–	–	–	–	–	–	–	inactive	–
Nc1ccccc1-c1c[nH]nn1	> 100 µM	Active	60 µM	> 100 µM	> 100 µM	> 100 µM	1700 nM	–	–
Cc1ccc(N)cc1-c1c[nH]nn1	–	–	3200 µM	–	–	–	–	–	–
Clc1ccccc1-c1cnn[nH]1	> 100 µM	Active	–	–	–	–	–	–	–
Brc1cc(-c2c[nH]nn2)ccn1	> 100 µM	Active	3.3 µM	> 100 µM	> 100 µM	2.9 µM	50 nM	–	–
c1ccc(Cc2c[nH]nn2)cc1	–	–	–	–	–	–	–	inactive	–
Nc1nonc1C(=NO)Nc1ccc(F)c(Cl)c1	–	–	–	60 µM	70 µM	–	–	–	–
Cc1cccc(NC(=O)C(F)(F)F)c1-c1c[nH]nn1	–	–	3000 µM	–	–	–	–	–	–
c1ccc(-c2ccncc2)cc1	–	–	–	–	–	–	–	inactive	–
Clc1cccc(-c2cnnn2-c2ccccc2)c1	–	–	–	–	–	–	–	inactive	–
Cc1ccc(-c2c[nH]nn2)cc1	–	–	1000 µM	–	–	–	–	–	–
FC(F)(F)c1cccc(-c2c[nH]nn2)c1	> 100 µM	Active	6 µM	> 100 µM	> 100 µM	9 µM	70 nM	–	–
CCc1cccc(-c2c[nH]nn2)c1	> 100 µM	Active	13 µM	> 100 µM	> 100 µM	1.1 µM	30 nM	–	–
Nc1nonc1/C(=N/O)Nc1ccc(F)c(Cl)c1	> 100 µM	Active	–	–	–	–	–	–	–
Fc1ccc(-c2cnnn2-c2ccccc2)cc1	–	–	–	–	–	–	–	inactive	–
Cc1ccc(Cl)cc1-c1c[nH]nn1	> 100 µM	Active	4.3 µM	> 100 µM	> 100 µM	14 µM	120 nM	–	–
Brc1cccc(-c2c[nH]nn2)c1	> 100 µM	Active	2 µM	> 100 µM	> 100 µM	0.94 µM	23 nM	–	–
